Assay outcomes (PubChem)
A selection: hits, their analogues and other compounds. The true share with any hit is near 2.5%.
NTR1 agonist: activates human neurotensin receptor 1. P30989. NTR1-U2OS beta-arrestin-GFP spot imaging, agonist mode. activation, % at 20 µM. actives 0.17% (n = 330,000). AID 493036;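 active = activation at or above 40% of the spot to cytoplasm intensity ratio, with at least 20 cells analyzed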
PG9 binder: small molecules binding HIV-1 gp120 antibody PG9; AID 624416; TR-FRET gp120-PG9 antibody binding; inhibition, % at 6.7 µM; actives 0.43% (n = 360,000); in the data active = inhibition above about 8.5%
MC4R barr agon: human MC4R agonism via beta-arrestin; activation, % at 8.9 µM; P32245; U2OS MC4R beta-arrestin complementation, luminescence; percent of melanotan II response, DMSO zero; actives 0.98% (n = 360,000);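 active = activation above a per-plate cutoff, the mean activation of sample wells on that plate plus 3 SD, cut at about 8% in these data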
Rev-erbA mod: modulates human Rev-erb alpha binding to DNA; P20393; Rev-erbα–FITC-DNA binding, fluorescence polarization, 90 min; activity, % at 10 µM; actives 0.79% (n = 370,000); AID 1259318;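 active = activity above about 14%, limit read from the data; passing the limit was not always enough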
MC4R antag cAMP: human MC4R antagonism in cAMP assay; P32245; MC4R-expressing cells, MTII-stimulated cAMP, LANCE TR-FRET; inhibition, % at 6.5 µM; actives 0.48% (n = 360,000);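 active = inhibition above its plate's cutoff, the mean of tested wells on that plate plus 3 SD, cut at about 29% in these data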
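Assay system: U2OS cells stably expressing human melanocortin 4 receptor (MC4R) / Dosing: 6.5 µM / Timing: compound 30 min, challenge 1 h, detection 1 h / Measured by: Eu-cAMP/anti-cAMP TR-FRET, emission 671 nm / Replicates: singlicate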
MC4R barr conf: human MC4R beta-arrestin agonism confirmation; AID 602192; U2OS MC4R beta-arrestin recruitment, luminescence; scaled DMSO 0%, Melanotan II 100%; activation, % at 8.9 µM; shares compounds with MC4R barr agon; actives 31% (n = 2,400);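 active = mean activation across replicates above the hit cutoff set in the earlier primary screen, cut at about 8% in these data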
MOR-DOR barr ag: OPRM1-OPRD1 heterodimer agonism counter-screen. U2OS PathHunter beta-arrestin, beta-gal luminescence; percent of deltorphin B response, DMSO zero. AID 602194. actives 5.8% (n = 2,400). shares compounds with MC4R barr agon. activation, % at 9.2 µM;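 active = mean activation across replicates exceeds the hit threshold derived in the earlier primary screen, cut at about 18% in these data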
Target sequence (P35372 whole entry, looked up): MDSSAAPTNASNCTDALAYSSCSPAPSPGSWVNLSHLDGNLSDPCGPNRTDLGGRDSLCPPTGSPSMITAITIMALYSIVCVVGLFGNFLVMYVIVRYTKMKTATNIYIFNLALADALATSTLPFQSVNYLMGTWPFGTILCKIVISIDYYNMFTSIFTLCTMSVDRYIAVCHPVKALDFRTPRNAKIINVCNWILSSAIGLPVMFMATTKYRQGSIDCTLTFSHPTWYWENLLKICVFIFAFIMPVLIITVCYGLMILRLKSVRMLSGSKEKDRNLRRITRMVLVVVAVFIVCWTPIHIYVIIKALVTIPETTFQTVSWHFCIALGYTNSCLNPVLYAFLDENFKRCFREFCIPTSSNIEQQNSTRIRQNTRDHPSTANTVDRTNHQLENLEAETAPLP
Target sequence (P41143 whole entry, looked up): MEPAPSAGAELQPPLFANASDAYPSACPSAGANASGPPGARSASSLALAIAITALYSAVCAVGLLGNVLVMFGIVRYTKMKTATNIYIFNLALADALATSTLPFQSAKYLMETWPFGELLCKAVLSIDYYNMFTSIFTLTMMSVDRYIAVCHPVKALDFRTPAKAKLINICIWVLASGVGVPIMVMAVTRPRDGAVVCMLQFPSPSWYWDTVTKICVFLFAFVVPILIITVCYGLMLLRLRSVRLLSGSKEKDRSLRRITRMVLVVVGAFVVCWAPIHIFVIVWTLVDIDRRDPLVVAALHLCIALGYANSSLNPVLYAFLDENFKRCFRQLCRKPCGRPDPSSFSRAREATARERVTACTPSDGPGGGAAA
Each line names hits and unclear results; the compound was inactive in the other large screens (follow-up assays come after a bar, where shown).

Cc1c(C)c2c(c(C)c1OC(=O)CCC(=O)OCCO)CCC(C)(CCCC(C)CCCC(C)CCCC(C)C)O2 (stereo unspecified)	none (no result: NTR1 agonist, PG9 binder, MC4R barr agon, MC4R antag cAMP)
Cc1ccc(NC(=O)CN2C(=O)S/C(=C\c3cccn3C)C2=O)cc1	MC4R barr agon 15 | MC4R barr conf inactive | MOR-DOR barr ag inactive
O=C(NC1CCCCN(Cc2cccc(F)c2)C1=O)c1cccc(C(F)(F)F)c1 (stereo unspecified)	none (no result: NTR1 agonist, PG9 binder, MC4R barr agon, MC4R antag cAMP)
O=[N+]([O-])c1ccc(N/N=C/c2ccccc2)c(F)c1	MC4R barr agon 12 | MC4R barr conf inactive | MOR-DOR barr ag inactive
CCCOc1ccc(C(=O)N/N=C/c2c[nH]c3ccc(Br)cc23)cc1	none
Cc1nn(Cc2ccccc2)c(C)c1C(=O)NCCN1C(=O)S/C(=C\c2ccccc2)C1=O	MC4R barr agon 11 | MC4R barr conf inactive | MOR-DOR barr ag inactive
CN(C)CCCN(C(=O)c1ccc(S(=O)(=O)N2CCc3ccccc32)cc1)c1nc2ccc(F)cc2s1	none
COCCCNC(=O)c1c(N)n(/N=C/c2cccnc2)c2nc3ccccc3nc12	MC4R barr agon 10 | MC4R barr conf inactive | MOR-DOR barr ag inactive
CCCc1ccc(Oc2coc3cc(OCC(=O)Nc4ccccc4C)ccc3c2=O)cc1	MC4R barr agon 22 | MC4R barr conf 15 | MOR-DOR barr ag inactive
COC(=O)[C@]12C[C@H](CC(=O)NCCCCc3ccccc3)C(=O)N(CCC3=CCCCC3)C1=C[C@H](C(C)(C)C)O[C@@H]2C	none (no result: NTR1 agonist, MC4R barr agon, MC4R antag cAMP)
CCN1CCN(c2cc(N3CCc4ccccc4C3)c(F)cc2[N+](=O)[O-])CC1	MC4R barr agon 14.9 | MC4R barr conf 14.5 | MOR-DOR barr ag inactive
O=C(NC(c1ccccc1)c1ccsc1)C1CCN(CCOc2ccc(Cl)cc2Cl)CC1 (stereo unspecified)	MC4R barr agon 54 (no result: NTR1 agonist) | MC4R barr conf 47 | MOR-DOR barr ag inactive
COc1cccc(/C=C/C(=O)OCC(=O)c2ccc(S(=O)(=O)N3CCCCC3)cc2)c1OC	none
COc1ccc(C(NC(=O)C2CCN(CCOc3ccc(Cl)cc3Cl)CC2)c2ccccc2C)cn1 (stereo unspecified)	MC4R barr agon 53 (no result: NTR1 agonist) | MC4R barr conf 35 | MOR-DOR barr ag inactive
COc1ccc(CC(=O)OCc2cc3ccccc3[nH]c2=O)cc1	none
COc1ccc(/C=C/S(=O)(=O)NC2CCCC2)c(CNC(=O)OC(C)(C)C)c1	none (no result: NTR1 agonist, PG9 binder, MC4R barr agon, MC4R antag cAMP)
CCCCN1CN2Cc3cc(F)ccc3C2CS1(=O)=O (stereo unspecified)	none (no result: NTR1 agonist, PG9 binder, MC4R barr agon, MC4R antag cAMP)
C/C(=N\Nc1nc2ccccc2[nH]1)c1cc2ccccc2o1	none
Cc1ccc(-n2c(SCc3cccc(F)c3)nc3ccccc3c2=O)cc1	none (no result: NTR1 agonist, PG9 binder, MC4R barr agon, MC4R antag cAMP)
COC(=O)[C@@]12CCCCC3=C1N(CCC3)C(=O)[C@H]2CC(=O)NCc1ccc(C)o1	none (no result: NTR1 agonist, PG9 binder, MC4R barr agon, MC4R antag cAMP)
COc1cccc(/C=C2\SC(=S)N(CCCC(=O)Nc3ccc(C(=O)O)cc3)C2=O)c1	none
CCOC(=O)c1c(C)[nH]c(C(=O)Cn2nnc(-c3ccc(Cl)cc3)n2)c1C	MC4R barr agon 18 | MC4R barr conf 11 | MOR-DOR barr ag inactive
CCN(CC)C(=O)CC[C@H]1CC[C@]2(CCCN(Cc3ccncc3)C2)O1	none (no result: NTR1 agonist, PG9 binder, MC4R barr agon, MC4R antag cAMP)
O=C(Nc1ccc(OCc2ccccc2)cc1)c1cccc([N+](=O)[O-])c1	MC4R barr agon 10 | MC4R barr conf inactive | MOR-DOR barr ag inactive
CC(OC(=O)c1cc2sccc2n1C)C(=O)NCc1ccc2c(c1)OCO2 (stereo unspecified)	MC4R barr agon 13.0 | MC4R barr conf inactive | MOR-DOR barr ag inactive
COc1ccc2nc(Cl)c(/C=N/Nc3ccccn3)cc2c1	MC4R barr agon 39 | MC4R barr conf inactive | MOR-DOR barr ag inactive
Cc1ccc(-c2cc(C(=O)N3CCCC3)c3ccccc3n2)s1	none
Cc1ccccc1C(=O)N[C@H](C(=O)Nc1ccc(Cl)c(Cl)c1)C(C)C	MC4R barr agon 17 | MC4R barr conf inactive | MOR-DOR barr ag inactive
COC(=O)c1sccc1NC(=O)c1ccccc1C(=O)O	none
CC1=C(SCCC#N)S/C(=C2\SC(C)=C(SCCC#N)S2)S1	MC4R barr agon 19 | MC4R barr conf inactive | MOR-DOR barr ag inactive
Cc1ccc(COc2ccc(-c3nnco3)cc2)cc1	none
S=C(Nc1ccc(Cl)c(Cl)c1)N1CCN(c2ccccn2)CC1	MC4R barr agon 15 | MC4R barr conf inactive | MOR-DOR barr ag inactive
CN1C(=O)/C(=C/c2ccccc2OCc2cccc(F)c2)NC1=S	MC4R barr agon 30 | MC4R barr conf inactive | MOR-DOR barr ag inactive
Cc1cc(C)c(C#N)c(SCC(=O)Nc2nnc(-c3ccccc3)s2)n1	MC4R barr agon 16 | MC4R barr conf inactive | MOR-DOR barr ag inactive
O=C(N=Nc1c(O)n(Cc2ccccc2)c2ccccc12)c1cc2ccccc2cc1O	MC4R barr agon 15.7 (no result: NTR1 agonist) | MC4R barr conf 18.8 | MOR-DOR barr ag inactive
COc1cc2ccccc2cc1C(=O)OCc1nc2ccsc2c(=O)[nH]1	MC4R barr agon 15 | MC4R barr conf inactive | MOR-DOR barr ag inactive
COc1cc(NC(=O)c2cc(OC)c(OC)c(OC)c2)c2ncccc2c1	none (no result: NTR1 agonist)
CCn1cc(C(=O)NCc2cccc(C(F)(F)F)c2)c(=O)c2ccc(C)nc21	MC4R barr agon 13.6 | MC4R barr conf inactive | MOR-DOR barr ag inactive
CCOc1ccc(-n2c(SCC(=O)NN=Cc3ccc(C(=O)O)cc3)nnc2-c2cccnc2)cc1	none (no result: NTR1 agonist, PG9 binder, MC4R barr agon, MC4R antag cAMP)
O=S(=O)(NCC1CCCO1)c1ccc(S(=O)(=O)N(Cc2ccc(F)cc2)C2CCCCC2)cc1 (stereo unspecified)	MC4R barr agon 10.0 | MC4R barr conf inactive | MOR-DOR barr ag inactive
CC(=O)c1ccc(OCc2cc(C(=O)NCCc3ccc(Cl)cc3)no2)cc1	MC4R barr agon 14 | MC4R barr conf inactive | MOR-DOR barr ag inactive
O=[N+]([O-])c1ccc(CSc2nnc(-c3cccc(Cl)c3)n2Cc2ccco2)cc1	none (no result: NTR1 agonist, PG9 binder, MC4R barr agon, MC4R antag cAMP)
C/C(=N\Nc1ccccn1)c1ccc2c(c1)OCO2	none
COc1cc(C=Nn2c(-c3cc(-c4ccccc4)n[nH]3)n[nH]c2=S)ccc1OC(C)=O	none (no result: NTR1 agonist, PG9 binder, MC4R barr agon, MC4R antag cAMP)
Cc1ccc(CSCC(=O)N/N=C/c2ccc(OCC(=O)Nc3ccc(C)cc3)cc2)cc1	MC4R barr agon 16 | MC4R barr conf inactive | MOR-DOR barr ag inactive
CCCN(CCC)CCN1CCN(C(=O)[C@H](CCc2ccccc2)NC(=O)[C@H]2O[C@@H](n3cnc4c(N)ncnc43)[C@H](O)[C@@H]2O)CC1	none (no result: NTR1 agonist, MC4R barr agon, MC4R antag cAMP)
O=S(=O)(N1CCCCC1)n1nnc2cc3ccccc3cc21	none (no result: NTR1 agonist, MC4R barr agon, MC4R antag cAMP)
O=C(CSc1nc(-c2ccc(F)cc2)cs1)Nc1ccccn1	MC4R barr agon 24 | MC4R barr conf inactive | MOR-DOR barr ag inactive
O=C(Nc1ccccc1OC(F)F)c1oc2ccccc2c1COc1ccccc1	MC4R barr agon 27 | MC4R barr conf 14 | MOR-DOR barr ag inactive
